Data on one compound can be found in ChEMBL document CHEMBL3407478, “Development of a series of aryl pyrimidine kynurenine monooxygenase inhibitors as potential therapeutic agents for the treatment of Huntington's disease” (J Med Chem, 2015).

Data set [1] concerns Rattus norvegicus. Description: Inhibition of KMO in po dosed Sprague-Dawley rat plasma assessed as reduction in 3-hydroxykynurenice acid plasma level by […] analysis. It counts as functional, organism-based.
The nature of data set [2]: Half life at steady state in Sprague-Dawley rat plasma at 6.2 mg equivalents/kg, iv. It counts as ADME, cell-free.
Data set [3] can be described thus: Tmax in Sprague-Dawley rat brain at 6.2 mg equivalents/kg, iv. It counts as ADME, tissue-based. Summed up:
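Nonfasted male Sprague-Dawley rats (300−370 g). Single iv tail-vein dose of 6.2 mg equiv/kg (1.24 mg equiv/mL in DMSO:PEG400:water 10:40:50) or oral gavage of 12 mg equiv/kg (1.20 mg equiv/mL in 10% hydroxypropyl-β-cyclodextrin). Terminal bleeds under isoflurane (N = 3) at 0.083−24 h; heparin plasma; tissues snap-frozen.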

Data set [4] concerns Rattus norvegicus. As to the kind of experiment: Inhibition of KMO in Sprague-Dawley rat plasma assessed as time duration for reduction in 3-HK plasma level at 10 mg/kg, po by […] analysis. The data set is classed as functional. The method, boiled down:
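Sprague-Dawley rats given a single 10 mg/kg oral dose. KYN, 3-HK, KYNA and AA were quantified in plasma by LC-MS/MS at multiple time points.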

Data set [5] can be described thus: Tmax in Sprague-Dawley rat plasma at 10 mg equivalents/kg, po after 0.25 to 12 hrs. The data set is classed as ADME, organism-based. The method, boiled down: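 Fed male Sprague-Dawley rats given a single oral dose of 10 mg equiv/kg as 2 mg equiv/mL in 10% hydroxypropyl-β-cyclodextrin. Plasma, CSF, kidney, liver, and cortex and striatum from nonperfused brains sampled from 0.25 to 12 h.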

Activity calls are given as the source filed them. The calls are words filed in the database; no cut-off is given here.

By half-life is commonly meant the time in which the quantity being followed falls by half. One may read the Tmax as the time at which the peak concentration occurs. On to `O=C(O)c1cc(-c2ccc(OC3CC3)c(Cl)c2)ncn1`, for which the inhibition entry with Rattus norvegicus [1] was “Active”. In addition, in data set [2], the half-life was 108 min. Further, the Tmax in data set [3] was found to be 4.98 min; in data set [5] it was 30 min. Also, the Time with Rattus norvegicus [4] was determined as 8 h.
